Assay results: the EternaBench riboswitch data

System: MS2 coat protein
Test: apparent Kd, MS2 coat protein; higher = weaker binding; RNA-MaP array; theophylline 2 mM where present
Procedure, shortened: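 Apparent Kd: the median of filtered binding-curve fits from single clusters. Designs were transcribed on Illumina sequencing-chip clusters by stalled E. coli RNA polymerase and titrated with SNAP-549-labelled MS2 coat protein from 0.7 or 1.5 nM, doubling to 3 µM, in 100 mM Tris-HCl pH 7.5, 80 mM KCl, 4 mM MgCl2, BSA, DTT, yeast tRNA and Tween-20. Each series ran without and then with constant ligand, and green signal was normalised to red-channel RNA signal and control-cluster median Fmax.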

[1] = designed as: OFF switch for theophylline, no ligand
[2] = ligand present: theophylline, designed as: OFF switch for theophylline
[3] = designed as: ON switch for theophylline, no ligand
[4] = ligand present: theophylline, designed as: ON switch for theophylline

Sequence	apparent Kd [1]	apparent Kd [2]	apparent Kd [3]	apparent Kd [4]
GAUGAACUAUUUGAUACCAGACAACAUGAGGAUCACCCAUGUGCGCGUCGUCCUCUGCCUGUCCCUUGGCAGCGGAUAGUUUAUC	59.5 nM	89.9 nM		
AUCGUACCUGAGGAUACCAGCAUGUGAUCAUAACAUGAGGAUCACCCAUGUAAUCAGUGAUGCCCUUGGCAGCUUGAUCGGUACA			80.1 nM	24.9 nM
AAAUAAAUAACUGAUACCAGUCGGACAACAUGAGGAUCACCCAUGUUCACCCAUGUUGAGGACCCUUGGCAGCAGAAAUAUAAAA	92.3 nM	185 nM		
UGUUUGGUGCGCGAGUGUUGGAUAAUUGAUACCAGUGUAGAUGUGCGCCCUUGGCAGCGAAUCCUAACAUGAGGAUCACCCAUGU			43.8 nM	57.1 nM
UAGGUGAUCUUCAACGGAAAACGUUGUGAUACCAGCCAACAAUACGGCCCUUGGCAGCACAUGAGGAUCACCCAUGUGUACACCG	29.4 nM	193 nM		
CUGCCAUGCAGAGAUACCAGUGCGCUCAGCACAUGAGGAUCACCCAUGUCGGCUGCCGAUCACCCUUGGCAGCUCUGCAUGGCAG			11.4 nM	9.11 nM
GAGGUCCUGAGAGAUACCAGUGAGGCCACAUGAGGAUCACCCAUGUCCCUCACUCCGGCCCACCCUUGGCAGCUCGGAAGGUAAA	18.1 nM	119 nM		
GGUUUCGCGGGCGAUACCAGCUUGAUCGUACUGGCCUGGUACAUGAGGAUCACCCAUGUAAGCCCUUGGCAGCGCGCGCGAGACC	11.3 nM	24.7 nM		
GGUGGCGUGACGGAUACCAGCCACCGCCGCAAGGCCACAUGAGGAUCACCCAUGUUGGGUGGCCCUUGGCAGCUGUCGUGCGGCG			157 nM	281 nM
UGUAACAUGAGGAUCACCCAUGUGAGUGAUACCAGAUAAGUAGUAGUCCCUUGGCAGCAUAUUGGGCGAGUGUAUAGUCUAUGCG			146 nM	193 nM
UGCACCAUAAUCAUGUUGGUGCUAGGUGAUACCAGCAUCGAAAGAUGCCCUUGGCAGCACCAACAUGAGGAUCACCCAUGUAAUA			130 nM	99.8 nM
GAUGAUAUUGCAGAUACCAGACACAUGAGGAUCACCCAUGUCUCUGAGAUGAAGGAUCGUGUCCCUUGGCAGCUGCGAUAUCAUC	32.7 nM	338 nM		
AUUAUCAUGGUCAUAUAUAUAUCGUCAGAUACCAGACUAGAUAUAGUCCCUUGGCAGCUGUUACAUGAGGAUCACCCAUGUUAUA	138 nM	47.8 nM		
CGUGUCGUAACUGAUACCAGUGUACUGACAUGAGGAUCACCCAUGUUGGGUUUUGUUGUACACCCUUGGCAGCAGAAUCGAUACG	76.9 nM	119 nM		
AUAAGUAAUGUUUCGUGUAUUAUUACAGAUACCAGACUAUCCUAUGUCCCUUGGCAGCUGGAUUACAUGAGGAUCACCCAUGUUG	16.4 nM	24.9 nM		
CUAUAAGUAACUGAUACCAGUGUACUGACAUGAGGAUCACCCAUGUUGGGUUUUGUUGUACACCCUUGGCAGCAGAAUCUUGUAG	62.1 nM	85 nM		
AUAACUGUCAAGGAAGGUGAUCCAGCAGAUACCAGCUAGGAAACUAGCCCUUGGCAGCUGCAACAUGAGGAUCACCCAUGUAAUA	76.8 nM	121 nM		
CAUUAAGUAACUGAUACCAGUGUACUGACAUGAGGAUCACCCAUGUUGGGUUUUGUUGUACACCCUUGGCAGCAGAAUCUUAAUG	68.7 nM	95.5 nM		
UGUACAUGAGGAUCACCCAUGUUACAUGAUACCAGACAUGAGAGUGUCCCUUGGCAGCAUGGAGCUGAUACGGCGGGAAGCCGGA			26.8 nM	32.6 nM
ACAUGAGGAUCACCCAUGUUCCUCAUUGAUACCAGUGAAUUUAGACGCCCUUGGCAGCGAGUUUUUUUAUAAGAUUUUUUUUUUU	626 nM	1320 nM		
AUGUCGUUGAAUACAGCGGCAUGGAGUGAUACCAGAAUGAUCAAAUUCCCUUGGCAGCAUGACAUGAGGAUCACCCAUGUUCGAU			111 nM	104 nM
CAUACUUUAGUAUGACGUGUGGGCAGUGAUACCAGAUACGAAAGUAUCCCUUGGCAGCACAACAUGAGGAUCACCCAUGUAAUUA			20.5 nM	31.3 nM
AUAAAUAUAACCGAUACCAGCCUUAUACAUGAGGAUCACCCAUGUUAUGCUUCCUUUUUUGGCCCUUGGCAGCGGAAAUGGGUAA			81.7 nM	36.2 nM
UAUAUAUAUAUUGAUACCAGCAGAGAAAACAUAUAUCCUAACAUGAGGAUCACCCAUGUAUGCCCUUGGCAGCGAUAUAUAUAUA	26 nM	32.3 nM		
GAGCUGAUGUAGGCCGGAUAUCCGGGAGAUACCAGUACAGAAAUGUACCCUUGGCAGCUCUUUCCUACAUGAGGAUCACCCAUGU	16.6 nM	96 nM		
AAACGUUGCUGCGAUACCAGACAUGAGGAUCACCCAUGUACCAAGGUACGAAUAUAACAUGUCCCUUGGCAGCGCAGCAACGAAA	12.6 nM	279 nM		
AUCAGUAGAACUGAUACCAGUCAAAGGCUUUGACCUCAUAACAUGAGGAUCACCCAUGUUGACCCUUGGCAGCAGUAGGCAAGGG	21.4 nM	35.1 nM		

Sequence	apparent Kd [1]	apparent Kd [2]	apparent Kd [3]	apparent Kd [4]
AGAUUAAAGAGUGAUACCAGACUACAUGAGGAUCACCCAUGUUACAUUUGAGUAGCUUUAGUCCCUUGGCAGCACUUUAUGUACA	45.5 nM	17.6 nM		
GAUGAACUAUUUGAUACCAGACUACAUGAGGAUCACCCAUGUGUGUUAAUUUUUCAGUCAGUCCCUUGGCAGCAAAUAGUUUAUC	61.2 nM	146 nM		
GAGCUGAUGUAGAGAAUAAAUAUAAGAGAUACCAGUACAGAAAUGUACCCUUGGCAGCUCAACUUUACAUGAGGAUCACCCAUGU	13.9 nM	18.8 nM		
UUAAUGGAGCUUUAAUUUACGAUUUCUGAUACCAGUGUUUCAUUUCACCCUUGGCAGCAGUGACAUGAGGAUCACCCAUGUAAUA			25.4 nM	23.5 nM
AGCGACAUGCGUGAUACCAGCUACAUGAGGAUCACCCAUGUACGUAGGAAACUACUGUGUAGCCCUUGGCAGCAUAGUGCAUGUC	12.6 nM	57.1 nM		
AAUAACAUGAGGAUCACCCAUGUAAAAGAUACCAGAUGCAUGAUGAUCCCUUGGCAGCUUAAAACGCGAUUGGAAACAAUCGCGA			31.2 nM	126 nM
UUACAUGAGGAUCACCCAUGUCAUAAUGAUACCAGAUAGUUAAUGAUCCCUUGGCAGCAUAAUACCUAGACAUUUAAGUCAUAGG			83.1 nM	41 nM
UCGUGGUCCGCAAGGACCGGGAGUUGCGAUACCAGCACGGUAACGUGCCCUUGGCAGCGCACAUGAGGAUCACCCAUGUGGUGUU	229 nM	514 nM		
CGAUCUUUCGAAAGAAGGAUCGAGUCUGAUACCAGAGACGAAAGUCUCCCUUGGCAGCAGUGCCAACAUGAGGAUCACCCAUGUU			15.8 nM	15.5 nM
AAUCUGUCGGGUGAUACCAGCCUCGGCGCAUCUCACGCUGAACAUGAGGAUCACCCAUGUGGCCCUUGGCAGCACAUGACAAAUC			572 nM	55.1 nM
AGAAUAACACAUGAGGAUCACCCAUGUGAUACCAGCUAGGAAACUAGCCCUUGGCAGCACAUAAGGUGAUCCAGCUGCCAAGAAU	137 nM	74.9 nM		
ACGAUGCGACAUGAGGAUCACCCAUGUGAUACCAGCCUGGAAACAGGCCCUUGGCAGCACAAAUACUCCAGAAACGCAUCGAAUA	267 nM	439 nM		
CUCGGUUGAUCCUAGCUGCCGAGAGGUGAUACCAGCAUCGAAAGAUGCCCUUGGCAGCACCAACAUGAGGAUCACCCAUGUAAUA			55.1 nM	483 nM
AGACAUGUAAGAUAAAUGACUUAUACAGAUACCAGACUAGUCAAUGUCCCUUGGCAGCUGCAUAACAUGAGGAUCACCCAUGUAA	26.7 nM	32.7 nM		
ACACGAGGAUCACCCGUGUCAUGUGGUGAUACCAGUUUACAUGAGAACCCUUGGCAGCAUAACAACAUGAGGAUCACCCAUGUCA			32.3 nM	41.7 nM
GCACCAGGUACGGAUACCAGCUGCCAGAGAUACAUGAGGAUCACCCAUGUGACCUGAUUUAGCCCUUGGCAGCUGUACCUGGUGC			466 nM	35.7 nM
GUAUGGAAACAUACUUGGGUAUCAUGAGAUACCAGUACAGAAAUGUACCCUUGGCAGCUCAAGCAUACAUGAGGAUCACCCAUGU	18 nM	27.1 nM		
UCUUUCUAUGUAGAUACCAGCAUGUUAUAUUUCUAAUGACAUGAGGAUCACCCAUGUAAAUGCCCUUGGCAGCUACAUUUUCUUU			23.1 nM	16 nM
CGGUACAUGAGGAUCACCCAUGUGUCGGAUACCAGAGAGCCGUCUCUCCCUUGGCAGCUGGUUUUACAUGAGGAUCACCCAUGUG	13.6 nM	20.1 nM		
CUCUGAGUGAGUAAUCACUCAGAGGCGGAUACCAGCGAGGUCCAUCGCCCUUGGCAGCCGAACAUGAGGAUCACCCAUGUCGGUA			10.7 nM	14.6 nM
UUUGCACAUGAGGAUCACCCAUGUACAGAUACCAGCCUCAUCUACGGCCCUUGGCAGCUGAGACAAUGGUGACGUGAUGGGCUUU	11.3 nM	16.2 nM		
CCUGCGUUUCUUUUCUUUCGCAGGAAUGAUACCAGUAGGGAAACCUACCCUUGGCAGCAUGGGACAUGAGGAUCACCCAUGUUUU			166 nM	33.4 nM
GCCAGACAUGAGGAUCACCCAUGUAGCGAUACCAGCUCUGUUGUGAGCCCUUGGCAGCGCACUGGCAUCGUAGGUGAUCCAAUAA			75.2 nM	187 nM
UCGUGUGUUUCGGAUACCAGUGAAAUCGAUACAUGAGGAUCACCCAUGUGAGAGGAUGUACACCCUUGGCAGCUGUCUGUAUCUG			13.1 nM	13.7 nM
ACAUGAGGAUCACCCAUGUUCCUCGCCGAUACCAGUGAAGAAGUACGCCCUUGGCAGCGGAAAGAGUAUUUUGGAGAUGAGGUAC	80 nM	88.8 nM		
UGAUCCUGCAGGGAUACCAGCGCCGCUUGAUAACUGUGCACAUGAGGAUCACCCAUGUAGCGCCCUUGGCAGCCCAGCUAGAGGG			25.4 nM	23 nM
